Assay results pooled from the literature.
Observed: cell growth or viability

COc1ccc(S(=O)(=O)ON=C2C=C(C)C(=O)C(C)=C2)cc1
CC50 (PC-3): 4.74 µM

N=C(N)NCc1ccc(NC(=O)c2ccc(C(=O)Nc3ccc(C4=CCN(C(=N)N)CC4)cc3)cn2)cc1
CC50 (NIH3T3; MTS; 24 h): > 1170 µM

COc1cccc2c1C(=O)c1c(O)c3c(c(O)c1C2=O)C[C@@](O)(C(=O)CO)C[C@@H]3O[C@H]1C[C@H](N)[C@H](O)[C@H](C)O1
CC50 (HFF-1; resazurin; 72 h): 0.468 µM

CCCCCCCCCCCCCCCc1ccc(CP(=O)(O)O)cc1
viability (Mm1; trypan blue; 10 µM; 20 h): > 93%

N=C(N)NCc1ccc(NC(=O)c2ccc(C(=O)Nc3ccc(C4=CCN(C(=N)N)CC4)nn3)cc2)cc1
CC50 (NIH3T3; MTS; 24 h): 231 µM

O=C(CCl)Cn1nnc(-c2ccccc2)c1COC(=O)NCc1ccccc1
CC50 (HFF-1; ATP luminescence; 48 h): 20 µM

COc1cc(OC)cc([C@H]2C[C@@H](C)OC(=O)c3cc4ccccn4c32)c1 (racemic)
CC50 (HFF-1; resazurin; 72 h): > 100 µM

O=C(O)c1ccc(P(c2ccccc2)c2ccccc2)cc1
CC50 (NIH3T3; resazurin; 18 h): 210 µg/mL
